Test results published in ChEMBL document CHEMBL3351483, “Desmethyl macrolides: synthesis and evaluation of 4-desmethyl telithromycin” (ACS Med Chem Lett, 2014).
In brackets after ≈: the same amount, converted by molar mass.

Key:
[1] = system: Staphylococcus aureus; experiment: Antimicrobial activity against Staphylococcus aureus UCN14 harboring ribosome A2058T mutant; format: functional
[2] = system: Staphylococcus aureus; experiment: Antimicrobial activity against Staphylococcus aureus ATCC 33591 harboring ermA gene; format: functional
[3] = system: Escherichia coli; experiment: Antimicrobial activity against Escherichia coli SQ171/2058G harboring ribosome A2058G mutant; format: functional
[4] = system: Escherichia coli; experiment: Antimicrobial activity against tolC-negative wild type Escherichia coli DK/pKK3535; format: functional
How it was run: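 MIC determined against E. coli DK/pKK3535, a tolC(−) strain that lacks the outer-membrane TolC efflux pump, which recognizes antibacterial drugs, and that carries wild-type ribosomes.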

[5] = system: Escherichia coli; experiment: Antimicrobial activity against tolC-negative Escherichia coli DK/2058G harboring ribosome A2058G mutant; format: functional
How it was run: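 MIC determination in a tolC(−) E. coli strain lacking the outer-membrane efflux pump, carrying a mixed ribosome population of wild-type and A2058G mutant at about 1:1.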

[6] = Selectivity ratio of MIC for Escherichia coli […] harboring ribosome A2058G mutant to MIC for tolC-negative wild type Escherichia coli DK/pKK3535; format: functional
[7] = target: Bacterial 70S ribosome; experiment: Binding affinity to Escherichia coli ribosomes after 2 hrs by fluorescence polarization assay in presence of BODIPY-labeled erythromycin A
How it was run: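 Competitive fluorescence polarization binding assay with isolated E. coli ribosomes and BODIPY-labelled erythromycin as the displaced probe; dissociation constant (Kd) derived from probe displacement.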

| SMILES | MIC [1] [µg/mL] | MIC [2] [µg/mL] | MIC [3] [µg/mL] | MIC [4] [µg/mL] | MIC [5] [µg/mL] | Selectivity ratio [6] | Kd [7] [nM] |
| --- | --- | --- | --- | --- | --- | --- | --- |
| CC[C@H]1OC(=O)[C@H](C)C(=O)C[C@@H](O[C@@H]2O[C@H](C)C[C@H](N(C)C)[C@H]2O)[C@](C)(OC)C[C@@H](C)C(=O)[C@H](C)[C@H]2N(CCCCn3cnc(-c4cccnc4)c3)C(=O)O[C@]12C | > 128 | > 128 | > 256 | 0.5 (≈ 0.627 µM) | 1 (≈ 1.25 µM) | 4 | 6.4 |
| CC[C@H]1OC(=O)[C@H](C)C(=O)[C@H](C)[C@@H](O[C@@H]2O[C@H](C)C[C@H](N(C)C)[C@H]2O)[C@](C)(OC)C[C@@H](C)C(=O)[C@H](C)[C@H]2N(CCCCn3cnc(-c4cccnc4)c3)C(=O)O[C@]12C [TELITHROMYCIN] | > 256 | > 128 | > 256 | 0.5 (≈ 0.616 µM) | 4 (≈ 4.93 µM) | – | 6.4 |
